Calls of active or inactive are those of the source. The rule behind the calls is not given here.
Key:
[1] = system: Mycolicibacterium smegmatis; assay: Growth inhibition of Mycobacterium smegmatis upto 300 uM; type: functional, organism-based
[2] = Inhibition of Escherichia coli Histidine6-tagged 20 nM MenE expressed in Escherichia coli BL21 cells coexpressing Mycobacterium tuberculosis Histidine6-tagged 7.2 uM MenB assessed as formation of DHNA-CoA by coupled assay
Summary of the method: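 Coupled MenE–MenB assay. E. coli MenE and M. tuberculosis MenB each carried an N-terminal His6 tag, were expressed separately in E. coli BL21, and were affinity-purified. Reactions contained MenB (7.2 μM), ATP, CoA and OSB (each 240 μM), and inhibitor (0–200 μM), and were started by adding MenE (20 nM final). DHNA-CoA formation was followed at 392 nm to derive IC50.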

[3] = Inhibition of Escherichia coli Histidine6-tagged 5 uM MenE expressed in Escherichia coli BL21 cells coexpressing Mycobacterium tuberculosis Histidine6-tagged 100 nM MenB assessed as formation of DHNA-CoA by coupled assay
Summary of the method: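 Counter-assay in the coupled format using separately purified His6-tagged E. coli MenE and M. tuberculosis MenB. MenB was limiting (100 nM) and MenE in excess (5 μM), to test for direct MenB inhibition. The read-out was DHNA-CoA formation.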

SMILES | inhibition [1] | IC50 [2] [µM] | inhibition [3]
C=C(CCC(=O)NS(=O)(=O)NC[C@H]1O[C@@H](n2cnc3c(N)ncnc32)[C@H](O)[C@@H]1O)c1ccccc1C(=O)OC | inactive | > 200 | inactive
C=C(CCC(=O)NS(=O)(=O)OC[C@H]1O[C@@H](n2cnc3c(N)ncnc32)[C@H](O)[C@@H]1O)c1ccccc1C(=O)OC | inactive | > 200 | inactive
C=C(CC/C=C/S(=O)(=O)NC[C@H]1O[C@@H](n2cnc3c(N)ncnc32)[C@H](O)[C@@H]1O)c1ccccc1C(=O)OC | inactive | > 200 | inactive
COC(=O)c1ccccc1C(=O)CCC(=O)NS(=O)(=O)OC[C@H]1O[C@@H](n2cnc3c(N)ncnc32)[C@H](O)[C@@H]1O | inactive | 38 | inactive
COC(=O)c1ccccc1C(=O)CCC(=O)NS(=O)(=O)NC[C@H]1O[C@@H](n2cnc3c(N)ncnc32)[C@H](O)[C@@H]1O | inactive | 34.1 | inactive
COC(=O)c1ccccc1C(=O)CC/C=C/S(=O)(=O)NC[C@H]1O[C@@H](n2cnc3c(N)ncnc32)[C@H](O)[C@@H]1O | inactive | 5.7 | inactive

Source: ChEMBL document CHEMBL1154500, “Mechanism-based inhibitors of MenE, an acyl-CoA synthetase involved in bacterial menaquinone biosynthesis” (Bioorg Med Chem Lett, 2008)
